Reference: ChEMBL document CHEMBL4024790 (J Med Chem, 2018)
Active and inactive are the calls of the source. The calls are words filed in the database; no cut-off is given here.

Legend:
[1] = Terminal half life in beagle dog at 5 mg/kg, po administered via gavage by LC-MS/MS analysis; format: ADME, organism-based, Canis lupus familiaris; details: in vivo, read-out: beta t1/2 (converted)
[2] = AUC (0 to infinity) in beagle dog at 0.3 mg/kg, iv by LC-MS/MS analysis; format: ADME, organism-based, Canis lupus familiaris; set-up: dose 0.3 mg/kg, route intravenous, time infinity; details: in vivo
Outline: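 Dogs received a single IV dose as a solution in 20% (w/v) sulfobutylether-β-cyclodextrin with hydrochloric acid, at 0.4 mL/kg. Blood was drawn by carotid artery cannula into K3EDTA at set times from 2 min to 24 h. Plasma was acetonitrile-precipitated with internal standard and run by positive-ESI LC-MS/MS against standards of 0.61–1250 ng/mL. AUC was extrapolated from time 0 to infinity.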

Mus musculus [3] = organism: Mus musculus; experiment: Increase in cGMP level in CD-1 mouse brain hippocampus assessed as unbound brain concentration required to show the effect by immunoassay; format: functional
Outline: (§1)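 CD-1 mice dosed SC (solution in 20% SBE-β-CD with 2 molar equivalents 1N HCl, 1 mL/kg); euthanized by focused microwave irradiation of brain; cortex, striatum, hippocampus homogenized in 0.5 N HCl, centrifuged; cyclic nucleotides in supernatant by enzyme immunoassay. Unbound brain exposure from satellite animals; dose-response and time-course data combined with linear model; one-way ANOVA with Fisher's PLSD.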

Rattus norvegicus [4] = experiment: Antipsychotic activity in Long Evans rat at 0.32 to 3.2 mg/kg, sc by conditioned avoidance responding assay; format: functional, organism-based
Outline: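 Rats dosed SC at 0.32, 1.0 and 3.2 mg/kg; conditioned avoidance responding also run in combination with risperidone 0.032 mg/kg.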

[5] = Drug metabolism in dog hepatocytes assessed as 3-(7-methyl-5-(1-methyl-5-(5-(trifluoromethyl)pyridin-2-yl)-1H-pyrazol-4-yl)imidazo[1,5-f][1,2,4]triazin-4-ylamino)propanoic acid formation at 1 to 50 uM after 1 hr by LC-MS/MS analysis; format: ADME, cell-based, Canis lupus familiaris, Hepatocyte
Outline: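 Rat, dog or human liver microsomes or hepatocytes (P450 0.35–0.5 µM final) incubated with compound at 1, 10 or 50 µM in 100 mM phosphate buffer with 1 mM NADP regenerating system, 37°C for 1 h; quenched with 4 volumes acetonitrile, centrifuged, supernatant evaporated, reconstituted in 5% aqueous acetonitrile and analysed by reversed-phase LC.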

Cytochrome P450 2C19 = Cytochrome P450 2C19 (Homo sapiens, UniProt P33261); experiment: Time-dependant inhibition of recombinant human CYP2C19; format: ADME; details: recombinant enzyme
Cytochrome P450 2C19, sequence (P33261 whole entry): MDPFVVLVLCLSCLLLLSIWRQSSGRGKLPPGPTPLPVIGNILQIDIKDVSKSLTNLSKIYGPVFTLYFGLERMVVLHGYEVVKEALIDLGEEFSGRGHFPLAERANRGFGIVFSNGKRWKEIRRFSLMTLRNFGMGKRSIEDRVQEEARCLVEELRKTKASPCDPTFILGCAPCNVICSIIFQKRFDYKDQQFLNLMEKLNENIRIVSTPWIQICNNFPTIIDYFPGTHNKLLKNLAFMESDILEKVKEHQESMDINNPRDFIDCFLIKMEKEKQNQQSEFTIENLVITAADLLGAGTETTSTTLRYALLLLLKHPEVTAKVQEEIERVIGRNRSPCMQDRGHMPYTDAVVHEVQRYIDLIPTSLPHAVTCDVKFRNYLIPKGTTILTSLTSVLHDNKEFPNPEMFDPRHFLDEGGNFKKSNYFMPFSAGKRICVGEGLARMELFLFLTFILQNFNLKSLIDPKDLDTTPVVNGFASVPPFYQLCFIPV

Cytochrome P450 2C9 = Cytochrome P450 2C9 (Homo sapiens, UniProt P11712); experiment: Time-dependant inhibition of recombinant human CYP2C9; format: ADME; details: recombinant enzyme
Cytochrome P450 2C9, sequence (P11712 whole entry): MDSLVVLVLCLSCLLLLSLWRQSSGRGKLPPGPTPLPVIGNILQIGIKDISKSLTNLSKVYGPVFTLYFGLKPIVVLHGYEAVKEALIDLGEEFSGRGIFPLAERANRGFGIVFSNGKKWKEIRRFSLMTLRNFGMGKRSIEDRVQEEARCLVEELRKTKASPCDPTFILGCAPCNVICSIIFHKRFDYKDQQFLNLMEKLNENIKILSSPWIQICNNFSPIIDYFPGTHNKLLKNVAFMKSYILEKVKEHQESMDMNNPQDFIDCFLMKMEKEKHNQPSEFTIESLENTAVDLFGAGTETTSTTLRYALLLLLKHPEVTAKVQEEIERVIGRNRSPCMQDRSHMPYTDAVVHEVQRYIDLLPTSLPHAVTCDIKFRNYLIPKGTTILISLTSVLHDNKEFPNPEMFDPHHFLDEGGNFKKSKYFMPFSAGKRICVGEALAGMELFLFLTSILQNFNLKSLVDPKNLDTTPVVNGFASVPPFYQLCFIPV

Mus musculus [6] = organism: Mus musculus; experiment: Effect on cAMP level in CD-1 mouse brain cortex by immunoassay; format: functional; outline: as §1
Mus musculus [7] = organism: Mus musculus; experiment: Increase in cGMP level in CD-1 mouse brain hippocampus by immunoassay; format: functional
Outline: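 CD-1 mice given compound; brains fixed by focused microwave irradiation, and cortex, striatum and hippocampus dissected and homogenized in 0.5 N HCl, then centrifuged. cGMP in the supernatant measured by enzyme immunoassay. Unbound brain concentration taken from satellite animals. Dose-response and time-course data combined, and a linear Cbu–cGMP model fitted. The Cbu E50 is the projected Cbu giving a 50% rise in cGMP. Statistics by one-way ANOVA with Fisher's PLSD, p<0.05.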

Mus musculus [8] = organism: Mus musculus; experiment: Effect on cAMP level in CD-1 mouse brain striatum by immunoassay; format: functional; outline: as §1
[9] = Intrinsic clearance in human hepatocytes; format: ADME, cell-based, Hepatocyte; details: read-out: CLH
Rattus norvegicus [10] = experiment: Toxicity in rat assessed as effect on vasculature at 5 to 250 mg/kg/day, po up to 15 days by microscopic method; format: organism-based; details: in vivo, 360 h
Cytochrome P450 1A2 = target: T1, Cytochrome P450 1A2 (Homo sapiens, UniProt P05177); experiment: Induction of CYP1A2 (unknown origin); format: ADME
T1 sequence (P05177 whole entry): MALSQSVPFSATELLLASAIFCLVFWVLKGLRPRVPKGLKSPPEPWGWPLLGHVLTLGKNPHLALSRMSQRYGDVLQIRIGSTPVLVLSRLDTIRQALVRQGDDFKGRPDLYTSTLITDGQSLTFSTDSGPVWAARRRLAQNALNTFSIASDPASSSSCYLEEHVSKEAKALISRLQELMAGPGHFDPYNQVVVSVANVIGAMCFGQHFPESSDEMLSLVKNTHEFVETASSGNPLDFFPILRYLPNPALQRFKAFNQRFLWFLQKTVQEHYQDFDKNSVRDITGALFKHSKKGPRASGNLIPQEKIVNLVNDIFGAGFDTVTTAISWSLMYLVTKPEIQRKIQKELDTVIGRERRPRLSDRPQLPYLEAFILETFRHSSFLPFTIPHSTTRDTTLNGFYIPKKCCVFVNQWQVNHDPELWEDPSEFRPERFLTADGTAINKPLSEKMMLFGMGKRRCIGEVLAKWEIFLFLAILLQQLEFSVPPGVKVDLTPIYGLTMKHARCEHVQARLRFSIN

[11] = Volume of distribution at steady state in beagle dog at 0.3 mg/kg, iv by LC-MS/MS analysis; format: ADME, organism-based, Canis lupus familiaris; details: in vivo, read-out: Vdss
Outline: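 Beagle dogs got a single IV dose as a solution in 20% (w/v) sulfobutyl ether β-cyclodextrin with hydrochloric acid, at 0.4 mL/kg. Blood was drawn into K3EDTA via carotid artery cannula at set times from 2 min to 24 h. Plasma was acetonitrile-precipitated with internal standard and measured by LC-MS/MS with positive electrospray, standard curve 0.61 to 1250 ng/mL.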

[12] = Tmax in beagle dog at 5 mg/kg, po administered via gavage by LC-MS/MS analysis; format: ADME, organism-based, Canis lupus familiaris; details: in vivo
[13] = Ratio of unbound brain concentration to unbound plasma concentration in sc dosed CD-1 mouse; format: ADME, organism-based; details: brain and plasma, read-out: K(p,uu,brain)
Outline: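 Compound given sc to mice, iv and/or sc to rats, po to dogs and sc to monkeys; sc doses as a solution in 20% SBE-BCD + 2 molar equiv 1N HCl. Plasma, whole brain and CSF taken at matched times from 2 min to 24 h and quantified by LC-MS/MS. Fraction unbound in plasma and brain homogenate (diluted 4-fold, dilution factor 5 applied) by 6 h equilibrium dialysis against phosphate buffer at 37°C.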

Rattus norvegicus [14] = experiment: Reversal of MK-801-induced disruption of low frequency cortical delta oscillation in Sprague-Dawley rat brain at 0.03 mg/kg, iv measured up to 55 mins by electrophysiology method; format: functional, organism-based
Rattus norvegicus [15] = organism: Rattus norvegicus; experiment: Cardiotoxicity in rat up to 1 month by microscopic method; format: toxicity
Cytochrome P450 2D6 [16] = target: T2, Cytochrome P450 2D6 (Homo sapiens, UniProt P10635); experiment: Inhibition of recombinant human CYP2D6; format: ADME; details: recombinant enzyme
T2 sequence (P10635 whole entry): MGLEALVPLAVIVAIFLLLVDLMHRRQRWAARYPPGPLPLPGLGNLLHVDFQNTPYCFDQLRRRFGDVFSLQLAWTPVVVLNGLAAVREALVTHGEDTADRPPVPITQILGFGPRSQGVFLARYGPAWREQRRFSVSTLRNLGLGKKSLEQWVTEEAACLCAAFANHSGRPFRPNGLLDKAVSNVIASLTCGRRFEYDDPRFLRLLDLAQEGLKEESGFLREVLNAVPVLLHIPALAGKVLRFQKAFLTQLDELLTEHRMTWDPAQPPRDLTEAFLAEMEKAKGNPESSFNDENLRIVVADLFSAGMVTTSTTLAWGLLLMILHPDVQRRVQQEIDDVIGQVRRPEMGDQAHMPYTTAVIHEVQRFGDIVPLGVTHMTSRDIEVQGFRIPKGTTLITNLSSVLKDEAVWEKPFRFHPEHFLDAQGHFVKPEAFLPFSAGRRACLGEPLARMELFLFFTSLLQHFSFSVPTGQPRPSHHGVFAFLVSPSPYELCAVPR

Rattus norvegicus [17] = experiment: Cardiotoxicity in rat at 5 to 250 mg/kg/day, po up to 15 days by microscopic method; format: toxicity, organism-based; details: in vivo, 360 h
Outline: (§2)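 Exploratory rat toxicity study, oral dosing at 5, 50 and 250 mg/kg/day for up to 15 days, with microscopic examination of heart and vasculature and measurement of plasma and brain exposure.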

Brain = experiment: Drug uptake in rat brain at 5 to 250 mg/kg/day, po up to 15 days by microscopic method; format: ADME, organism-based; details: in vivo, 360 h; outline: as §2
Mus musculus [18] = experiment: In vivo effect on phosphorylated CREB level in CD-1 mouse brain striatum by immunoassay; format: functional, organism-based
Cytochrome P450 2D6 [19] = target: T2, Cytochrome P450 2D6; experiment: Time-dependant inhibition of recombinant human CYP2D6; format: ADME; details: recombinant enzyme

half-life [1]: 4.1 h
AUC(0-inf) [2]: 431 ng·h/mL
Drug metabolism [5]: Metabolite_Detected
TDI (Cytochrome P450 2C19): Not Active
TDI (Cytochrome P450 2C9): Not Active
CLint scaled [9]: 44 mL/min/kg
Activity (Cytochrome P450 1A2): Not Active
Vd [11]: 2.89 L/kg
Tmax [12]: 0.25 h
Kp uu [13]: 0.51
inhibition (INH) (Cytochrome P450 2D6 [16]): Not Active
Drug uptake (Brain): Active
TDI (Cytochrome P450 2D6 [19]): Not Active
SMILES: Cc1nc(-c2cnn(C)c2-c2ccc(C(F)(F)F)cn2)c2c(N3CCC3)ncnn12 [PF-05180999]
fEC50 (Mus musculus [3]): 116.3 nM
Activity (Rattus norvegicus [4]): inactive
Activity (Mus musculus [6]): inactive
Activity (Mus musculus [7]): Dose-dependent effect
Activity (Mus musculus [8]): inactive
Activity (Rattus norvegicus [10]): Non-Toxic
Activity (Rattus norvegicus [14]): inactive
Activity (Rattus norvegicus [15]): Non-Toxic
Activity (Rattus norvegicus [17]): Non-Toxic
Activity (Mus musculus [18]): inactive
